Assay results taken from ChEMBL document CHEMBL3227922, “Synthesis and antitumor activity of sugar-ring hydroxyl analogues of daunorubicin” (J Med Chem, 1979).

Assays:
[1] = tested on: P388; experiment: Antitumor activity against mouse P388 cells allografted in CDF1 mouse assessed as tumor inhibition at 200 mg/kg, ip on days 5, 9 and 13 relative to untreated control; type: functional; details: route intraperitoneal
In short: (§1)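 CDF₁ mice given 10⁶ P388 lymphocytic leukemia cells ip on day 0; drug ip on days 5, 9 and 13. Six mice per dose level (five for one compound). T/C % = median survival time as percent of untreated controls. Acute toxic death counted as survival under 5 days after treatment.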

[2] = tested on: Mus musculus; experiment: Toxicity in CDF1 mouse allografted with mouse P388 cells assessed as survival at 12.5 to 200 mg/kg, ip on days 5, 9 and 13; type: organism-based; parameters: dose 12.5-200 mg/kg, route intraperitoneal; details: in vivo
In short: (§2)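 CDF1 mice were inoculated ip with 10⁶ P388 lymphocytic leukemia cells on day 0. Drug was given ip on days 5, 9 and 13, with six mice per dose level. Read-out was median survival time as percent of untreated controls (T/C). Acute toxic-drug deaths were defined as survival under 5 days after treatment injection.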

[3] = tested on: P388; experiment: Antitumor activity against mouse P388 cells allografted in CDF1 mouse assessed as tumor inhibition at 25 mg/kg, ip on days 5, 9 and 13 relative to untreated control; type: functional; details: route intraperitoneal; in short: as §1
[4] = tested on: P388; experiment: Antitumor activity against mouse P388 cells allografted in CDF1 mouse assessed as tumor inhibition at 50 mg/kg, ip on days 5, 9 and 13 relative to untreated control; type: functional; details: route intraperitoneal; in short: as §1
[5] = tested on: P388; experiment: Antitumor activity against mouse P388 cells allografted in CDF1 mouse assessed as tumor inhibition at 12.5 mg/kg, ip on days 5, 9 and 13 relative to untreated control; type: functional; details: route intraperitoneal; in short: as §1
[6] = tested on: P388; experiment: Antitumor activity against mouse P388 cells allografted in CDF1 mouse assessed as tumor inhibition at 100 mg/kg, ip on days 5, 9 and 13 relative to untreated control; type: functional; details: route intraperitoneal; in short: as §1
[7] = tested on: Mus musculus; experiment: Toxicity in CDF1 mouse allografted with mouse P388 cells assessed as survival at 3.13 to 50 mg/kg, ip on days 5, 9 and 13; type: organism-based; parameters: dose 3.13-50 mg/kg, route intraperitoneal; details: in vivo; in short: as §2
[8] = tested on: P388; experiment: Antitumor activity against mouse P388 cells allografted in CDF1 mouse assessed as tumor inhibition at 3.13 mg/kg, ip on days 5, 9 and 13 relative to untreated control; type: functional; details: route intraperitoneal; in short: as §1
[9] = tested on: P388; experiment: Antitumor activity against mouse P388 cells allografted in CDF1 mouse assessed as tumor inhibition at 6.25 mg/kg, ip on days 5, 9 and 13 relative to untreated control; type: functional; details: route intraperitoneal; in short: as §1
[10] = tested on: P388; experiment: Antitumor activity against mouse P388 cells allografted in CDF1 mouse assessed as tumor inhibition at 4 mg/kg, ip on days 5, 9 and 13 relative to untreated control; type: functional; details: route intraperitoneal; in short: as §1
[11] = tested on: B16; experiment: Antitumor activity against mouse B16 cells allografted in BDF1 mouse assessed as tumor inhibition at 1 mg/kg, ip on day 5 relative to untreated control; details: route intraperitoneal
[12] = tested on: P388; experiment: Antitumor activity against mouse P388 cells allografted in CDF1 mouse assessed as tumor inhibition at 16 mg/kg, ip on days 5, 9 and 13 relative to untreated control; type: functional; details: route intraperitoneal; in short: as §1
[13] = tested on: P388; experiment: Antitumor activity against mouse P388 cells allografted in CDF1 mouse assessed as tumor inhibition at 2 mg/kg, ip on days 5, 9 and 13 relative to untreated control; type: functional; details: route intraperitoneal; in short: as §1
[14] = tested on: B16; experiment: Antitumor activity against mouse B16 cells allografted in BDF1 mouse assessed as tumor inhibition at 4 mg/kg, ip on day 5 relative to untreated control; details: route intraperitoneal
[15] = tested on: Mus musculus; experiment: Toxicity in CDF1 mouse allografted with mouse P388 cells assessed as survival at 2 to 32 mg/kg, ip on days 5, 9 and 13; type: organism-based; parameters: dose 2-32 mg/kg, route intraperitoneal; details: in vivo; in short: as §2
[16] = tested on: P388; experiment: Antitumor activity against mouse P388 cells allografted in CDF1 mouse assessed as tumor inhibition at 8 mg/kg, ip on days 5, 9 and 13 relative to untreated control; type: functional; details: route intraperitoneal; in short: as §1
[17] = tested on: P388; experiment: Antitumor activity against mouse P388 cells allografted in CDF1 mouse assessed as tumor inhibition at 32 mg/kg, ip on days 5, 9 and 13 relative to untreated control; type: functional; details: route intraperitoneal; in short: as §1
[18] = tested on: Mus musculus; experiment: Toxicity in BDF1 mouse allografted with mouse B16 cells at 16 mg/kg, ip on day 5; details: in vivo
[19] = tested on: B16; experiment: Antitumor activity against mouse B16 cells allografted in BDF1 mouse assessed as tumor inhibition at 2 mg/kg, ip on day 5 relative to untreated control; details: route intraperitoneal
[20] = tested on: Mus musculus; experiment: Toxicity in BDF1 mouse allografted with mouse B16 cells at 200 mg/kg, ip on day 5; details: in vivo
[21] = tested on: Mus musculus; experiment: Toxicity in BDF1 mouse allografted with mouse B16 cells at 100 mg/kg, ip on day 5; details: in vivo
[22] = tested on: B16; experiment: Antitumor activity against mouse B16 cells allografted in BDF1 mouse assessed as tumor inhibition at 50 mg/kg, ip on day 5 relative to untreated control; details: route intraperitoneal
[23] = tested on: B16; experiment: Antitumor activity against mouse B16 cells allografted in BDF1 mouse assessed as tumor inhibition at 12.5 mg/kg, ip on day 5 relative to untreated control; details: route intraperitoneal
[24] = tested on: B16; experiment: Antitumor activity against mouse B16 cells allografted in BDF1 mouse assessed as tumor inhibition at 25 mg/kg, ip on day 5 relative to untreated control; details: route intraperitoneal
[25] = tested on: Mus musculus; experiment: Toxicity in CDF1 mouse allografted with mouse P388 cells assessed as survival at 25 to 400 mg/kg, ip on days 5, 9 and 13; type: organism-based; parameters: dose 25-400 mg/kg, route intraperitoneal; details: in vivo
In short: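 Median survival time was expressed as percent of untreated controls (T/C). Acute toxic-drug deaths were scored as survival under 5 days after treatment injection.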

[26] = tested on: P388; experiment: Antitumor activity against mouse P388 cells allografted in CDF1 mouse assessed as tumor inhibition at 400 mg/kg, ip on days 5, 9 and 13 relative to untreated control; type: functional; details: route intraperitoneal; in short: as §1
[27] = tested on: B16; experiment: Antitumor activity against mouse B16 cells allografted in BDF1 mouse assessed as tumor inhibition at 16 mg/kg, ip on day 5 relative to untreated control; details: route intraperitoneal
[28] = tested on: B16; experiment: Antitumor activity against mouse B16 cells allografted in BDF1 mouse assessed as tumor inhibition at 8 mg/kg, ip on day 5 relative to untreated control; details: route intraperitoneal
[29] = tested on: Mus musculus; experiment: Toxicity in BDF1 mouse allografted with mouse B16 cells at 1 to 16 mg/kg, ip on day 5; details: in vivo
[30] = tested on: P388; experiment: Antitumor activity against mouse P388 cells allografted in CDF1 mouse assessed as tumor inhibition at 1 mg/kg, ip on days 5, 9 and 13 relative to untreated control; type: functional; details: route intraperitoneal; in short: as §1
[31] = tested on: Mus musculus; experiment: Toxicity in CDF1 mouse allografted with mouse P388 cells assessed as survival at 1 to 16 mg/kg, ip on days 5, 9 and 13; type: organism-based; parameters: dose 1-16 mg/kg, route intraperitoneal; details: in vivo; in short: as §2

## COc1cccc2c1C(=O)c1c(O)c3c(c(O)c1C2=O)C[C@@](O)(C(C)=O)C[C@@H]3O[C@H]1C[C@H](OC(C)=O)[C@H](OC(C)=O)[C@H](C)O1
[1]
  T/C: 186%
[2]
  Activity: Non-toxic
[3]
  T/C: 108%
[4]
  T/C: 110%
[5]
  T/C: 100%
[6]
  T/C: 155%

## COc1cccc2c1C(=O)c1c(O)c3c(c(O)c1C2=O)C[C@@](O)(C(C)=O)C[C@@H]3O[C@H]1C[C@H](O)[C@H](O)[C@@H](C)O1
[7]
  Activity: Non-toxic
[3]
  T/C: 100%
[4]
  T/C: 102%
[5]
  T/C: 97%
[8]
  T/C: 100%
[9]
  T/C: 102%

## COc1cccc2c1C(=O)c1c(O)c3c(c(O)c1C2=O)C[C@@](O)(C(C)=O)C[C@@H]3O[C@H]1C[C@H](N)[C@H](O)[C@H](C)O1 [DAUNORUBICIN]
[10]
  T/C: 123%
[11]
  T/C: 122%
[12]
  T/C: 122%
[13]
  T/C: 116%
[14]
  T/C: 96%
[15]
  Activity: Non-toxic
[16]
  T/C: 151%
[17]
  T/C: 97%
[18]
  Activity: Toxic
[19]
  T/C: 127%

## COc1cccc2c1C(=O)c1c(O)c3c(c(O)c1C2=O)C[C@@](O)(C(C)=O)C[C@@H]3O[C@@H]1C[C@H](OC(=O)c2ccc([N+](=O)[O-])cc2)[C@H](OC(=O)c2ccc([N+](=O)[O-])cc2)[C@@H](C)O1
[7]
  Activity: Non-toxic
[3]
  T/C: 107%
[4]
  T/C: 105%
[5]
  T/C: 110%
[8]
  T/C: 101%
[9]
  T/C: 106%

## COc1cccc2c1C(=O)c1c(O)c3c(c(O)c1C2=O)C[C@@](O)(C(C)=O)C[C@@H]3O[C@H]1C[C@H](O)[C@H](O)[C@H](C)O1
[20]
  Activity: Toxic
[21]
  Activity: Toxic
[3]
  T/C: 125%
[22]
  T/C: 146%
[4]
  T/C: 183%
[23]
  T/C: 113%
[24]
  T/C: 126%
[25]
  Activity: Non-toxic
[6]
  T/C: 156%
[26]
  T/C: 89%

## COc1cccc2c1C(=O)c1c(O)c3c(c(O)c1C2=O)C[C@@](O)(C(C)=O)C[C@@H]3O[C@H]1C[C@H](OC(=O)c2ccc([N+](=O)[O-])cc2)[C@H](OC(=O)c2ccc([N+](=O)[O-])cc2)[C@@H](C)O1
[7]
  Activity: Non-toxic
[3]
  T/C: 106%
[4]
  T/C: 101%
[5]
  T/C: 99%
[8]
  T/C: 98%
[9]
  T/C: 100%

## COc1cccc2c1C(=O)c1c(O)c3c(c(O)c1C2=O)C[C@@](O)(C(C)=O)C[C@@H]3O[C@@H]1C[C@H](O)[C@H](O)[C@@H](C)O1
[7]
  Activity: Non-toxic
[3]
  T/C: 101%
[4]
  T/C: 101%
[5]
  T/C: 100%
[8]
  T/C: 99%
[9]
  T/C: 100%

## COc1cccc2c1C(=O)c1c(O)c3c(c(O)c1C2=O)C[C@@](O)(C(=O)CO)C[C@@H]3O[C@H]1C[C@H](N)[C@H](O)[C@H](C)O1 [DOXORUBICIN]
[10]
  T/C: 149%
[27]
  T/C: 156%
[28]
  T/C: 150%
[29]
  Activity: Non-toxic
[11]
  T/C: 118%
[12]
  T/C: 114%
[13]
  T/C: 132%
[14]
  T/C: 132%
[30]
  T/C: 118%
[31]
  Activity: Non-toxic
[16]
  T/C: 150%
[19]
  T/C: 122%
